Measured values published in ChEMBL document CHEMBL1146634, “Sulphonamide-based small molecule VLA-4 antagonists” (Bioorg Med Chem Lett, 2003).

What was measured:
Integrin alpha-4/beta-1 [1] = target: T1, Integrin alpha-4/beta-1 (Homo sapiens, UniProt P05556+P13612); assay: Inhibition of CS-1 fragment binding to Very late antigen 4 (VLA-4) expressed in Ramos cells; assay type: cell-based
Integrin alpha-4/beta-1 [2] = target: T1, Integrin alpha-4/beta-1; assay: Inhibition of CS-1 fragment binding to Very late antigen 4 expressed in Ramos cells in 10% fetal bovine serum(FBS); assay type: cell-based
Mus musculus [3] = assay: Inhibition of eosinophil infiltration in the murine asthma model tested in vivo at a dose of 10 mg/kg (intravenous); assay type: functional; settings: route intranasal, in the assay text read “intranasal” for “intravenous”
Method in brief: (§1)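 Mice were ovalbumin-sensitized and challenged. Twenty-four hours after the final OVA challenge, they were exsanguinated and the right lung lavaged (0.4 mL saline ×3). Total BAL cells were counted, then the pelleted cells were smeared, stained with Discombe's fluid (eosin/acetone) and counterstained with 0.07% methylene blue for eosinophil counts. Inhibition is expressed relative to OVA-challenged animals.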

[4] = Plasma clearance in cynomolgus monkey; assay type: ADME, organism-based; settings: cercopithecidae
Mus musculus [5] = assay: Inhibition of eosinophil infiltration in the murine asthma model tested in vivo at a dose of 5 mg/kg (intravenous); assay type: functional; method in brief: as §1
[6] = Cmax in cynomolgus monkey by po administration; assay type: ADME, organism-based; design: route oral; settings: cercopithecidae, in vivo
[7] = Oral bioavailability in cynomolgus monkey; assay type: ADME, organism-based, Macaca fascicularis; settings: in vivo
Mus musculus [8] = assay: Inhibition of eosinophil infiltration in the murine asthma model tested in vivo by po administration at a dose of 25 mg/kg (peroral); assay type: functional; method in brief: as §1
Mus musculus [9] = assay: Inhibition of eosinophil infiltration in the murine asthma model tested in vivo by po administration at a dose of 10 mg/kg (peroral); assay type: functional; method in brief: as §1
[10] = Pharmacokinetic property(Vdss) in cynomolgus monkey; assay type: ADME, organism-based; settings: cercopithecidae, in vivo; read-out: Vdss
Mus musculus [11] = assay: Eosinophil count in murine asthma model tested in vivo at a dose of 5 mg/kg (intravenous)
Mus musculus [12] = assay: Reduction in eosinophil count in murine asthma model tested in vivo by po administration at a dose of 25 mg/kg (peroral); assay type: functional; method in brief: as §1
Mus musculus [13] = assay: Reduction in eosinophil count in murine asthma model tested in vivo by at a dose of 10 mg/kg (intravenous); assay type: functional; method in brief: as §1
Mus musculus [14] = assay: Reduction in eosinophil count in murine asthma model tested in vivo by po administration at a dose of 10 mg/kg (peroral); assay type: functional; method in brief: as §1
[15] = Cmax in cynomolgus monkey by iv administration; assay type: ADME, organism-based; design: route intravenous; settings: cercopithecidae, in vivo
[16] = Half-life period in cynomolgus monkey; assay type: ADME; settings: cercopithecidae, in vivo

T1 sequence (P05556 whole entry, the tested form may be a part): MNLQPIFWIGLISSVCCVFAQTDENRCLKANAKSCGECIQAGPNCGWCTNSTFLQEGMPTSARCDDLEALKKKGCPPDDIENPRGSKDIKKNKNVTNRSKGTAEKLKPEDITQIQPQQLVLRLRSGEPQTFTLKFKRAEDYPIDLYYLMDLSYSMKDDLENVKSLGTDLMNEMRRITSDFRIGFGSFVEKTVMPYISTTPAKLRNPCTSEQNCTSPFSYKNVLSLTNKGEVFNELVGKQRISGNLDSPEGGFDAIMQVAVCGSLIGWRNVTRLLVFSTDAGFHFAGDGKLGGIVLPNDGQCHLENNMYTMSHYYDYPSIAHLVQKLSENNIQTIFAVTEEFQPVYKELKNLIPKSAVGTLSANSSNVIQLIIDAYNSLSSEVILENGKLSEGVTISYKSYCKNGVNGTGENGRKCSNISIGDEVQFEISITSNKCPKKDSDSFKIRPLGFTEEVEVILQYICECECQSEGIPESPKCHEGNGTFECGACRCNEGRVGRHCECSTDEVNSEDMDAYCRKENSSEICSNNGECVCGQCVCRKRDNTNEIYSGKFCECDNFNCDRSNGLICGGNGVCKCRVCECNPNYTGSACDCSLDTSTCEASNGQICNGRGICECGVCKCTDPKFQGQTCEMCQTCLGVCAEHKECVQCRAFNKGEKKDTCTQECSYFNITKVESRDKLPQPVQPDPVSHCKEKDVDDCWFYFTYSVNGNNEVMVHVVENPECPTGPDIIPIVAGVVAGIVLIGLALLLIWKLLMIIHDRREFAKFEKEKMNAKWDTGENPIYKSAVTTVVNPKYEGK
T1 sequence (P13612 whole entry, the tested form may be a part): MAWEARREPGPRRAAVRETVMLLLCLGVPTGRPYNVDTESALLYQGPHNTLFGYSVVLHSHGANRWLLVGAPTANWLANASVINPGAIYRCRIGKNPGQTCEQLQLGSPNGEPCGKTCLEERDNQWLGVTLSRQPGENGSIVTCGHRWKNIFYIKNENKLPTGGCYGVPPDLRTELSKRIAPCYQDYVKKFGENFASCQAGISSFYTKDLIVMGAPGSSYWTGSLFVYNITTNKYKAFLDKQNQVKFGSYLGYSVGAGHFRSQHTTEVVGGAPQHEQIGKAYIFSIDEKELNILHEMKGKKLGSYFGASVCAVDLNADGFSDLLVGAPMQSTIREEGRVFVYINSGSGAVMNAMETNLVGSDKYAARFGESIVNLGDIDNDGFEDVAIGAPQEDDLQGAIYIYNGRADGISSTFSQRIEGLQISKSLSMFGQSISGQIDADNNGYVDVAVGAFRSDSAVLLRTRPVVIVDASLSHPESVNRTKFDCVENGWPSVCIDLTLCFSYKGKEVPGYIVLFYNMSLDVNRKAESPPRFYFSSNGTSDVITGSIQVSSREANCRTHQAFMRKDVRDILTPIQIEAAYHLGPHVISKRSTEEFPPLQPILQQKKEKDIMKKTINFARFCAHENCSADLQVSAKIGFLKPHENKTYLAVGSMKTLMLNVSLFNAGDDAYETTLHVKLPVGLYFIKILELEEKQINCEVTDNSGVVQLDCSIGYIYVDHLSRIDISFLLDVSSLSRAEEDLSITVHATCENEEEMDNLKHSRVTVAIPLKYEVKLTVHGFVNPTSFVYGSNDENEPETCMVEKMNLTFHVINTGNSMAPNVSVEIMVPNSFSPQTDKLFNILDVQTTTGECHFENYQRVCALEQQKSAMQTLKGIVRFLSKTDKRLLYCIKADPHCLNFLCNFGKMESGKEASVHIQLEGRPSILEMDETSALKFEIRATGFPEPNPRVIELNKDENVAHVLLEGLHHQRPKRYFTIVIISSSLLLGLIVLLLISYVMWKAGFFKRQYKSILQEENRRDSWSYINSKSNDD

SMILES	IC50 (Integrin alpha-4/beta-1 [1]) [nM]	IC50 (Integrin alpha-4/beta-1 [2]) [nM]	other results
O=C(O)CN(CC(=O)N[C@@H](Cc1ccc(OCc2c(Cl)cccc2Cl)cc1)C(=O)O)S(=O)(=O)c1ccc(F)cc1	0.7	10	–
CN([C@@H](CCC(=O)O)C(=O)N[C@@H](Cc1ccc(OCc2c(Cl)cccc2Cl)cc1)C(=O)O)S(=O)(=O)c1ccccc1	0.1	2	–
O=C(O)CN(CC(=O)N[C@@H](Cc1ccc(OCc2c(Cl)cccc2Cl)cc1)C(=O)O)S(=O)(=O)c1ccccc1	0.6	8	EOS inhibition (Mus musculus [3]): 50%; clearance [4]: 58.8 mL/min/kg; EOS inhibition (Mus musculus [5]): 28%; Cmax [6]: 101 ng/mL; bioavailability [7]: 26.9%; EOS inhibition (Mus musculus [8]): 75%; EOS inhibition (Mus musculus [9]): 69%; Vd [10]: 0.303 L/kg; EOS count (Mus musculus [11]): 6.26 10^5 cells; EOS count (Mus musculus [12]): 2.16 10^5 cells; EOS count (Mus musculus [13]): 4.36 10^5 cells; EOS count (Mus musculus [14]): 2.67 10^5 cells; Cmax [15]: 528 ng/mL; half-life [16]: 6.6 min
O=C(O)CN(CC(=O)N[C@@H](Cc1ccc(OCc2c(Cl)cccc2Cl)cc1)C(=O)O)S(=O)(=O)c1cccs1	0.8	10	–
CN([C@@H](CC(=O)O)C(=O)N[C@@H](Cc1ccc(OCc2c(Cl)cccc2Cl)cc1)C(=O)O)S(=O)(=O)c1ccccc1	2	–	–
O=C(O)CC[C@H](NS(=O)(=O)c1ccc2ccccc2c1)C(=O)N[C@@H](Cc1ccc(OCc2c(Cl)cccc2Cl)cc1)C(=O)O	2	–	–

Second part, led by results:

IC50 (Integrin alpha-4/beta-1 [1]) [nM]	IC50 (Integrin alpha-4/beta-1 [2]) [nM]	SMILES	other results
180	–	O=C(O)CC[C@H](NS(=O)(=O)c1ccc2ccccc2c1)C(=O)N[C@@H](Cc1ccccc1)C(=O)O	–
1	–	CN([C@@H](CCC(=O)O)C(=O)N[C@@H](Cc1ccc(OCc2c(Cl)cccc2Cl)cc1)C(=O)O)S(=O)(=O)c1ccc2ccccc2c1	–
1.5	10	O=C(O)CN(CC(=O)N[C@@H](Cc1ccc(OCc2c(Cl)cccc2Cl)cc1)C(=O)O)S(=O)(=O)c1ccccn1	–
